Test results as given in PMC5291243 (Nucleic Acids Research, 2016).
Values belong to the molecule of their own block, whether it stands above or below them. Non-standard residues stand in square brackets, D forms with d. No end group written: not given here. Lys(Me3) = C[N+](C)(C)CCCC[C@H](N)C(=O)O; pT = C[C@@H](OP(=O)(O)O)[C@H](N)C(=O)O

Experiments:
RPE-1 cells = experiment: Confocal fluorescence microscopy of Haspin inhibitor-treated RPE-1 cells; assay type: cell-based; conditions: 24 h
Summary of the method: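 RPE-1 cells were grown on glass coverslips in DMEM/F12 with 10% FCS to 70% confluence. They were treated 24 h with the Haspin inhibitor from a 500 μM DMSO stock; controls got solvent only. Cells were fixed in 4% formaldehyde, permeabilized in 0.5% Triton X-100, and immunostained for DIDO, ING1 and H3K4me3, with DAPI counterstain. Single confocal layers were imaged with sequential excitation.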

[1] = target: DIDO PHD finger (aa 260–325) (UniProt Q9BTC0); experiment: other fluorescence titration
DIDO PHD finger (aa 260–325), sequence (Q9BTC0 260-325): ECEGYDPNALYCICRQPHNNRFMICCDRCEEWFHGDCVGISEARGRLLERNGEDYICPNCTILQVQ

ING1 PHD finger [2] = target: T1, ING1 PHD finger (Homo sapiens, UniProt Q9UK53); experiment: 1H,15N HSQC NMR titration; assay type: binding; conditions: 298K, peptide aa 1–12 of H3
T1 sequence (Q9UK53 200-279 isoform Q9UK53-2): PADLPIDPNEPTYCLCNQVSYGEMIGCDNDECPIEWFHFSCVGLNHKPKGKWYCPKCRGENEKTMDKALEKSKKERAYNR

DIDO PHD finger [3] = target: DIDO PHD finger (UniProt Q9BTC0); experiment: histone peptide microarray; conditions: reference: H3K4me3 peptide
Rag2 PHD finger [4] = target: Rag2 PHD finger (UniProt P21784); experiment: histone peptide microarray; conditions: reference: H3K4me3 peptide
Taf3 PHD finger [5] = target: Taf3 PHD finger (UniProt Q5HZG4); experiment: histone peptide microarray; conditions: reference: H3K4me3 peptide
BPTF PHD finger [6] = target: BPTF PHD finger (UniProt Q12830); experiment: histone peptide microarray; conditions: reference: H3K4me3 peptide
PHF8 PHD finger [7] = target: PHF8 PHD finger (UniProt Q9UPP1); experiment: histone peptide microarray; conditions: reference: H3K4me3 peptide
ING1 PHD finger [8] = target: ING1 PHD finger (UniProt Q9UK53); experiment: histone peptide microarray; conditions: reference: H3K4me3 peptide
Rag2 PHD finger [9] = target: Rag2 PHD finger (UniProt P21784); experiment: biotin-peptide pull-down of GST-reader, anti-GST blot; conditions: reference: H3K4me3 peptide
[10] = target: KDM4A double Tudor domain (DTD) (UniProt O75164); experiment: as above; conditions: reference: H3K4me3 peptide; sites T3
DIDO PHD finger [11] = target: DIDO PHD finger (UniProt Q9BTC0); experiment: as above; conditions: reference: H3K4me3 peptide; sites T3
Taf3 PHD finger [12] = target: Taf3 PHD finger (UniProt Q5HZG4); experiment: as above; conditions: reference: H3K4me3 peptide; sites T3
BPTF PHD finger [13] = target: BPTF PHD finger (UniProt Q12830); experiment: as above; conditions: reference: H3K4me3 peptide; sites T3
PHF8 PHD finger [14] = target: PHF8 PHD finger (UniProt Q9UPP1); experiment: as above; conditions: reference: H3K4me3 peptide; sites T3
ING1 PHD finger [15] = target: ING1 PHD finger (UniProt Q9UK53); experiment: as above; conditions: reference: H3K4me3 peptide; sites T3
ING1 PHD finger [16] = target: ING1 PHD finger (UniProt Q9UK53); experiment: in vitro peptide binding, probably NMR titration; conditions: reference: H3K4me3 peptide (reference implied); sites T3,T6
[17] = target: T2, PHF8 PHD finger (aa 37–106) (UniProt Q9UPP1 37-106, uniformly 15N-labelled for NMR); experiment: other fluorescence titration
T2 sequence (looked up): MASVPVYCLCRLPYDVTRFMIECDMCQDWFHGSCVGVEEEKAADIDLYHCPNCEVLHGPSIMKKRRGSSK

Molecule: CCCNc1ccc2ncc(-c3ccc4[nH]ncc4c3)n2n1 [CHR6494]
DIDO and ING1 attachment to chromatin (RPE-1 cells; 1 μM): only a portion of these proteins remained attached to chromatin | H3T3ph level in prophase (RPE-1 cells; 1 μM): pronounced reduction of H3T3ph in prophase | DIDO and ING1 localization on chromatin (RPE-1 cells; 2 μM): co-localization of DIDO and ING1 on poorly condensed H3K4me-positive chromatin | completion of mitosis (RPE-1 cells; 2 μM): unable to complete mitosis

Molecule: H3K4me3 peptide (aa 1–12 of H3) (from UniProt P68431 2-13)
Kd [1]: 1.1 µM

Molecule: H3T3phK4me3T6ph: triple PTM-containing peptide
CSPs / binding to ING1 PHD finger (ING1 PHD finger [2]): markedly reduced

Molecule: histone H3 1-20 (from UniProt P68431) H3T3phK4me3 peptide
binding against the reference (DIDO PHD finger [3]; sites T3): weaker | binding against the reference (Rag2 PHD finger [4]; sites T3): weaker | binding against the reference (Taf3 PHD finger [5]; sites T3): weaker | binding against the reference (BPTF PHD finger [6]; sites T3): weaker | binding against the reference (PHF8 PHD finger [7]; sites T3): weaker | binding against the reference (ING1 PHD finger [8]; sites T3): weaker | binding against the reference [10]: weaker | binding against the reference (DIDO PHD finger [11]): weaker | binding against the reference (Rag2 PHD finger [9]; sites T3): weaker | binding against the reference (Taf3 PHD finger [12]): weaker | binding against the reference (BPTF PHD finger [13]): weaker | binding against the reference (PHF8 PHD finger [14]): weaker | binding against the reference (ING1 PHD finger [15]): weaker

B1: H3K4me3T6ph peptide (aa 1–12 of histone H3) (peptide, UniProt P68431 2-13, looked up)
peptide: ART[Lys(Me3)]Q[pT]ARKSTG
fold reduction of binding against H3K4me3 [17]: 2 fold

B2: H3K4me3 peptide (aa 1–12 of H3) (peptide, UniProt P68431 2-13, looked up)
peptide: ART[Lys(Me3)]QTARKSTG
Kd [17]: 2.5 µM

The remaining lines, values ahead:

Kd [1]: 5.5 µM
Molecule: H3K4me3T6ph peptide (aa 1–12 of histone H3) (from UniProt P68431 2-13)

binding against the reference (DIDO PHD finger [3]; sites T6): weaker | binding against the reference (Rag2 PHD finger [4]; sites T6): weaker | binding against the reference (Taf3 PHD finger [5]; sites T6): weaker | binding against the reference (BPTF PHD finger [6]; sites T6): weaker | binding against the reference (PHF8 PHD finger [7]; sites T6): weaker | binding against the reference (ING1 PHD finger [8]; sites T6): weaker | binding against the reference (Rag2 PHD finger [9]; sites T6): weaker
Molecule: histone H3 1-20 (from UniProt P68431) H3K4me3T6ph peptide

binding against the reference (ING1 PHD finger [16]): weaker
Molecule: histone H3 (from UniProt P68431) H3T3phK4me3T6ph peptide
